Only some compounds are listed: those with a hit (about 1.8% of all), similar ones and a draw of the others.
APJ agonist: agonists of human apelin receptor APJ, primary screen, CHO-K1 cells, PathHunter beta-arrestin, luminescence | 0% DMSO wells, 100% apelin | activation, % at 20 µM | 330,000 tested, 0.11% active | AID 2520, 2010;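 active = activation more than six SD over the plate average, tested at 20 µM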;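 also: 0% = DMSO alone and 100% = apelin-13 at 10 nM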
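Test system: CHO-K1 APJ beta-arrestin complementation cell line | Compound: Single test compound dose, 20 µM final, 1% DMSO | Incubation: Compound 90 min 25 °C, reagent 1 h | Measured by: beta-gal luminescence | Read-out basis: APJ–arrestin association signal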
EBI2 block: EBI2 receptor antagonists, beta-arrestin recruitment, primary screen, cell-based, luminescence, 7a,25-OHC stimulation, uHTS. G-protein coupled receptor 183 (Homo sapiens), P32249. 7a,25-OHC stimulated. inhibition, % at 5 µM. 360,000 tested, 0.81% active; in the data active = inhibition above about 38%;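 also: enzyme fragment complementation signal reports receptor beta-arrestin coupling in cells; 0% = agonist plus DMSO wells and 100% = wells without agonist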
Beta2AR agonist: beta2AR agonists driving receptor internalization, primary screen, cell-based, FAP fluorogen, flow cytometry. Beta-2 adrenergic receptor (Homo sapiens), P07550. Am2.2-beta2AR cells. response, % (no concentration beside the values). 340,000 tested, 0.43% active. AID 504454, 2011;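 active = response above a set limit, near 3 SD of response in nonfluorescent compounds, cut at about 42% in these data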
CXCR6 block: CXCR6 receptor inhibitors, primary screen, cell-based, beta-arrestin, luminescence, CHO-K1 PathHunter, 1536-well. inhibition, % at 20 µM. C-X-C chemokine receptor type 6 (Homo sapiens), O00574. AID 602244, 2012. 360,000 tested, 0.36% active; in the data active = inhibition above about 34%, passing the limit was not always enough;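 also: antagonist mode with CXCL16 agonist at 10 nM final; 0% = 10 nM CXCL16 with DMSO and 100% = unstimulated wells without agonist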
Target sequence (O00574 whole entry, looked up): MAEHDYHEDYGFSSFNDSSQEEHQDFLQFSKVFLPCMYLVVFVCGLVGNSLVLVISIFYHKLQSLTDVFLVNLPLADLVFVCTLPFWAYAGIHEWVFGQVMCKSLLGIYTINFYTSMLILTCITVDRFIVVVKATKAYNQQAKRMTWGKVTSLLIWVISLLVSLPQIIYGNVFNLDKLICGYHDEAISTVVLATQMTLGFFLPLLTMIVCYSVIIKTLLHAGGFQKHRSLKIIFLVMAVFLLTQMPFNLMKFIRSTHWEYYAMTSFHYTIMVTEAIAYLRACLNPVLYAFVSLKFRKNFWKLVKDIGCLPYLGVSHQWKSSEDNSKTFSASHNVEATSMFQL
APJ antagonist: antagonists of human apelin receptor APJ, primary screen, CHO-K1 cells, beta-arrestin complementation, luminescence | P35414 | inhibition, % at 20 µM | 330,000 tested, 0.32% active | AID 2521, 2010;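 active = inhibition above about 40% at 20 µM, limit read from the data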;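 also: cells challenged with 10 nM apelin-13 agonist together with compound; plate controls were apelin-13 plus DMSO wells for no effect and DMSO wells lacking apelin-13 for full effect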
CCR6 antag: CCR6 receptor antagonists, primary screen, cell-based, CHO-K1, luminescence, beta-arrestin, uHTS; C-C chemokine receptor type 6 (Homo sapiens), P51684; CHO-K1 CCR6 PathHunter beta-arrestin, CCL20-stimulated; inhibition, % at 20 µM; 340,000 tested, 0.49% active;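 active = compounds whose inhibition of the agonist-driven luminescence signal at 20 µM reaches about 50%, limit read from the data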;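 also: cells stimulated with CCL20 at 14 nM final; plate controls were DMSO with CCL20 for no effect and DMSO without agonist for full effect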
CXCR6 antag conf: CXCR6 receptor antagonists, confirmation, cell-based, single concentration, beta-arrestin, luminescence | shares compounds with CXCR6 block | CHO-K1 CXCR6 PathHunter beta-arrestin | inhibition, % at 20 µM | 700 tested, 65% active | AID 602409, 2012;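 active = mean inhibition over four retests above 40%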;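 also: receptor stimulated with 10 nM CXCL16 agonist; beta-galactosidase fragment complementation upon beta-arrestin recruitment to receptor; plate controls were CXCL16 plus DMSO for no effect and DMSO without CXCL16 for full effect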
* marks the source's active call; other numbers are inactive results; x = no result shown.

SMILES	APJ agonist	EBI2 block	Beta2AR agonist	CXCR6 block	APJ antagonist	CCR6 antag	CXCR6 antag conf
O=C1C(=C(I)I)c2ccccc2-c2ccccc21	x	-21	76*	43*	x	x	39
CC(Oc1ccccc1)C(=O)Nc1nc(-c2ccccn2)cs1 (centres undefined)	-5	-7	-11	38*	-3	x	64*
C[C@H](CO)N1C[C@H](C)[C@@H](CN(C)C(=O)Nc2ccc3c(c2)OCO3)Oc2ccc(NS(=O)(=O)c3ccc(F)cc3)cc2C1=O	-3	-6	-4	2	10	10	x
O=C(Oc1c(Cl)cc(Cl)c2cccnc12)c1ccco1	-2	27	8	45*	2	x	70*
O=C(COc1ccc(F)cc1Cl)Nc1nc(-c2ccccn2)cs1	-3	-4	0	46*	8	x	38
Cc1ccc2c(C)ccc(O)c2n1	-6	-11	10	65*	35	83*	76*
S=c1nc(-c2ccccc2)[nH]c2ccc(Br)cc12	-2	2	0	42*	25	30	9
Nc1nc(N)c2c(ccc3c2ccn3Cc2cccc([N+](=O)[O-])c2)n1	x	-45	x	62*	x	x	68*
Cc1ccc(Cl)cc1NC(=O)COC(=O)CSc1ccccc1	0	6	0	2	-9	1	x
CCc1nc2c(OCCC3CCCCC3)cccn2c1N(C)C(=O)c1ccc(OC)cc1	x	22	x	45*	x	x	6
CC1(C)CC(=O)C2=C(C1)OC1=C(C(=O)CC(C)(C)C1)C2c1ccc(O)c([N+](=O)[O-])c1	-6	-3	8	15	24	22	x
CC1CC1C(=O)OCC(=O)NNC(=O)c1ccc([N+](=O)[O-])cc1 (centres undefined)	3	-32	4	-5	-6	-4	x
COc1ccc([N+](=O)[O-])cc1NC(=O)c1cn(-c2ccc(C)c(C)c2)c(=O)c2ccccc12	0	8	-9	-8	10	13	x
Cc1ccc(CN2CC(C(=O)Nc3cc(C)ccn3)CC2=O)cc1 (centres undefined)	-1	15	4	10	21	-3	x
CCOc1cc(/C=C2\N=C(SC)SC2=O)cc([N+](=O)[O-])c1OC(C)=O	-5	2	25	42*	23	32	40*
Cn1cnc([N+](=O)[O-])c1S(=O)(=O)Oc1ccccc1	x	11	19	42*	x	49	60*
Cc1ccc(C)c(C(=O)Cn2ncc(Cl)c(Cl)c2=O)c1	-1	24	41	10	10	0	x
Cc1noc(C)c1NC(=O)Nc1cccc2c1O[C@H](CN(C)S(=O)(=O)c1cn(C)cn1)[C@@H](C)CN([C@H](C)CO)C2=O	1	-2	9	45*	-6	11	3
CC(=O)C1CCC2C3CCC4=CC(=O)CCC4(C)C3(F)C(O)CC12C (centres undefined)	x	-3	-14	-7	x	7	x
CCN(CC(=O)Nc1ccc(N2CCOCC2)cc1)C(=O)Cc1ccccc1	-3	-3	0	-5	8	3	x
COc1ccc(C(=O)NC(=S)Nc2ccc([N+](=O)[O-])cc2C)cc1OC	-10	14	-10	50*	34	68*	55*
Cc1ccccc1NC1=C(C(=O)c2ccccc2)N(C)S(=O)(=O)c2ccccc21	-5	13	12	13	22	12	x
Cn1cnc([N+](=O)[O-])c1S(=O)(=O)c1cccc(Cl)c1	-3	21	14	49*	36	59*	65*
C=C1CCN([C@@H](Cc2ccccc2)C(=O)NCCC(C)C)S(=O)(=O)c2ccccc21	-2	28	8	41*	-34	24	42*
COc1ccc(OCCN2CCC(C(=O)NC(c3ccccn3)c3ccccc3OC)CC2)cc1 (centres undefined)	x	4	x	-1	x	x	x

Screening data: PubChem BioAssay, several laboratories
